Experimental data published in ChEMBL document CHEMBL5712087, “Targeting bromodomain-containing protein 4 (BRD4) inhibits MYC expression in colorectal cancer cells” (Neoplasia, 2019).
Calls of active or inactive are those of the source. No cut-off for these calls is given here.

Columns and labels:
Format in all cases: cell-based
[1] = target: T1, von Hippel-Lindau disease tumor suppressor/Bromodomain-containing protein 4 (Homo sapiens) (UniProt O60885+P40337); assay: PROTAC activity at BRD4/VHL E3 ligase in human LS174T cells assessed as BRD4 protein degradation at 250 nM pretreated with VHL siRNA by Western blot analysis
[2] = target: T1, von Hippel-Lindau disease tumor suppressor/Bromodomain-containing protein 4 (Homo sapiens); assay: PROTAC activity at BRD4/VHL E3 ligase in human LS174T cells assessed as BRD4 protein degradation at 100 to 500 nM pretreated with proteasome inhibitor MG132 for 4 hrs by Western blot analysis; conditions: dose 100-500 nM
How it was run: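 LS174t cells were pre-incubated for 4 h with the proteasome inhibitor MG132 (10 mM DMSO stock) before PROTAC addition. BRD4 was then immunoblotted from RIPA lysates (15 µg, 10% SDS-PAGE, nitrocellulose, primary 1:1,000 overnight at 4 °C), with GAPDH/β-actin as loading control.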

[3] = target: T1, von Hippel-Lindau disease tumor suppressor/Bromodomain-containing protein 4 (Homo sapiens); assay: PROTAC activity at BRD4/VHL E3 ligase in human COLO 320 cells assessed as decrease in BRD4 protein degradation at 5 to 10 uM for 24 hrs by Western blot analysis; conditions: dose 5-10 µM
How it was run: (§1)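 Eight CRC lines exposed 24 h to PROTAC at 5 or 10 µM (stocks 2 mM in DMSO, diluted in PBS or medium). Lysis in RIPA with protease/phosphatase inhibitors and 2.5 mmol/l DTT; 15 µg protein on 10% SDS-PAGE, semi-dry transfer to nitrocellulose. Anti-BRD4 or anti-MYC at 1:1,000 overnight at 4 °C; GAPDH or β-actin loading control; chemiluminescence.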

[4] = target: T1, von Hippel-Lindau disease tumor suppressor/Bromodomain-containing protein 4 (Homo sapiens); assay: PROTAC activity at BRD4/VHL E3 ligase in human HCT116 p53+/+ cells assessed as decrease in BRD4 protein degradation at 5 to 10 uM for 24 hrs by Western blot analysis; conditions: HCT-116, dose 5-10 µM; how it was run: as §1
[5] = target: T1, von Hippel-Lindau disease tumor suppressor/Bromodomain-containing protein 4 (Homo sapiens); assay: PROTAC activity at BRD4/VHL E3 ligase in human LS174T cells assessed as decrease in BRD4 protein degradation at 5 to 10 uM for 24 hrs by Western blot analysis; conditions: dose 5-10 µM
How it was run: (§2)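 Eight CRC lines, including LS174t (RPMI 1640) and SW480 (DMEM/HamsF12), all with 10% FCS, were treated with PROTAC at 5 and 10 µM. BRD4 and MYC proteins were detected by immunoblot (RIPA lysate, 15 µg, 10% gel, primary 1:1,000 overnight at 4 °C), with GAPDH/β-actin as loading control.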

[6] = target: T1, von Hippel-Lindau disease tumor suppressor/Bromodomain-containing protein 4 (Homo sapiens); assay: PROTAC activity at BRD4/VHL E3 ligase in human HCT116 p53-/- cells assessed as decrease in MYC protein expression at 5 to 10 uM for 24 hrs by Western blot analysis; conditions: HCT-116, dose 5-10 µM; how it was run: as §1
[7] = target: T1, von Hippel-Lindau disease tumor suppressor/Bromodomain-containing protein 4 (Homo sapiens); assay: PROTAC activity at BRD4/VHL E3 ligase in human SW480 cells assessed as decrease in MYC protein expression at 5 to 10 uM for 24 hrs by Western blot analysis; conditions: dose 5-10 µM; how it was run: as §2
[8] = target: T2, Protein cereblon/Bromodomain-containing protein 4 (Homo sapiens) (UniProt O60885+Q96SW2); assay: PROTAC activity at BRD4/Cereblon in human LS174T cells assessed as complete BRD4 protein degradation at […] for 24 hrs by Western blot analysis
How it was run: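 Cells treated 24 h across 1 nM–10 µM range (fibroblasts at 500/1000 nM). Immunoblot: RIPA lysate with 2.5 mmol/l DTT, 15 µg per lane on 10% SDS-PAGE, nitrocellulose, 5% milk block 1 h. BRD4 or MYC primary 1:1,000 overnight at 4 °C, HRP secondary 1:10,000 for 60 min; GAPDH/β-actin loading control; ECL detection.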

[9] = target: T2, Protein cereblon/Bromodomain-containing protein 4 (Homo sapiens); assay: PROTAC activity at BRD4/Cereblon in human LS174T cells assessed as BRD4 protein degradation at 500 nM for 2 hrs by Western blot analysis
How it was run: (§3)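 LS174t cells exposed 2 h to PROTAC; for washout, medium replaced and cells collected 22 h later. BRD4 by immunoblot (15 µg lysate, 10% SDS-PAGE, anti-BRD4 1:1,000 overnight at 4 °C, GAPDH/β-actin control).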

[10] = target: T2, Protein cereblon/Bromodomain-containing protein 4 (Homo sapiens); assay: PROTAC activity at BRD4/Cereblon in human LS174T cells assessed as BRD4 protein expression at 500 nM for 2 hrs and measured 22 hrs after washout by Western blot analysis; how it was run: as §3
[11] = target: T2, Protein cereblon/Bromodomain-containing protein 4 (Homo sapiens); assay: PROTAC activity at BRD4/Cereblon in human LS174T cells assessed as decrease in BRD4 protein degradation at 5 to 10 uM for 24 hrs by Western blot analysis; conditions: dose 5-10 µM; how it was run: as §1
[12] = target: T2, Protein cereblon/Bromodomain-containing protein 4 (Homo sapiens); assay: PROTAC activity at BRD4/Cereblon in human HT-29 cells assessed as decrease in MYC protein expression at 5 to 10 uM for 24 hrs by Western blot analysis; conditions: dose 5-10 µM; how it was run: as §1

T1 sequence (P40337 whole entry, looked up, other chains not shown): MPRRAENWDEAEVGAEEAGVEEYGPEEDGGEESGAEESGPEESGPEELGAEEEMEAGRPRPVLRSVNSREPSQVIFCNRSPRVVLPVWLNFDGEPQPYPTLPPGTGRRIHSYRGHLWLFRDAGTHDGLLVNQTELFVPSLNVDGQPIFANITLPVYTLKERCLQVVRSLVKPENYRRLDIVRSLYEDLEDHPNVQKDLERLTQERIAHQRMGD
T2 sequence (Q96SW2 whole entry, looked up, other chains not shown): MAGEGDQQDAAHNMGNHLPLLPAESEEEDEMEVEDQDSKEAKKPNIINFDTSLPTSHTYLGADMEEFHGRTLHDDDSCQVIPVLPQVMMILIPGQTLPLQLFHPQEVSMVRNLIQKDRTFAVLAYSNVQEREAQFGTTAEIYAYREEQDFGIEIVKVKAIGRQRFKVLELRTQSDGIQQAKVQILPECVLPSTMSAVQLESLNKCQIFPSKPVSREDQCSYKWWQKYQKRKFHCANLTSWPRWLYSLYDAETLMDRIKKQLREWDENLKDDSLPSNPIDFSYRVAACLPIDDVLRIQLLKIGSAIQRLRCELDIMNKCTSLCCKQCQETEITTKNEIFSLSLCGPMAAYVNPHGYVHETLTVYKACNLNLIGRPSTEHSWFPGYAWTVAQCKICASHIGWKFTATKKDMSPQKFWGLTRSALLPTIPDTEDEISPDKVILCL

SMILES: Cc1ncsc1-c1ccc(CNC(=O)[C@@H]2C[C@@H](O)CN2C(=O)[C@@H](NC(=O)COCCOCCOCCNC(=O)C[C@@H]2N=C(c3ccc(Cl)cc3)c3c(sc(C)c3C)-n3c(C)nnc32)C(C)(C)C)cc1
- Activity [1]: inactive
- Activity [2]: inactive
- Activity [3]: Active
- Activity [4]: Active
- Activity [5]: Active
- Activity [6]: Active
- Activity [7]: Active

SMILES: Cc1sc2c(c1C)C(c1ccc(Cl)cc1)=N[C@@H](CC(=O)NCCCCNC(=O)COc1cccc3c1C(=O)N(C1CCC(=O)NC1=O)C3=O)c1nnc(C)n1-2 (some centres not stated)
- Activity [8]: Active
- Activity [9]: Active
- Activity [10]: inactive
- Activity [11]: Active
- Activity [12]: Active
